Measurements as given in ChEMBL document CHEMBL4610039, “Design, synthesis and apoptosis-related antiproliferative activities of chelidonine derivatives” (Bioorg Med Chem Lett, 2020).
Calls of active or inactive are those of the source. No cut-off for these calls is given here.

Experiments:
[1] = test system: K562; experiment: Induction of apoptosis in human K562 cells assessed as viable cells at 1.10 uM after 48 hrs by annexin V-FITC/propidium iodide staining based flow cytometry (reference value: 96.26%); assay type: functional; details: K562, 48 h, read-out: Activity
[2] = test system: K562; experiment: Induction of apoptosis in human K562 cells assessed as late apoptotic cells at 0.55 uM after 48 hrs by annexin V-FITC/propidium iodide staining based flow cytometry (reference value: 0.73%); assay type: functional
[3] = test system: K562; experiment: Induction of apoptosis in human K562 cells by annexin V-FITC/propidium iodide staining based flow cytometry; assay type: functional, cell-based
[4] = test system: K562; experiment: Induction of apoptosis in human K562 cells assessed as reduction in clusterin protein expression after 24 hrs by chemiluminescence based protein array analysis; assay type: functional, cell-based
Procedure, shortened: (§1)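 K562 cells were treated for 24 h, then proteins were extracted and run on a human apoptosis protein array. Chemiluminescent signals were detected with a digital imaging system.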

[5] = test system: K562; experiment: Induction of apoptosis in human K562 cells assessed as late apoptotic cells at 2.20 uM after 48 hrs by annexin V-FITC/propidium iodide staining based flow cytometry (reference value: 0.73%); assay type: functional
[6] = test system: K562; experiment: Induction of mitochondrial membrane potential loss in human K562 cells assessed as cell population with intact mitochondrial membrane potential at 1.10 uM after 48 hrs by JC1 staining-based flow cytometry analysis (reference value: 92.94%); assay type: functional
[7] = test system: K562; experiment: Induction of cell cycle arrest in human K562 cells assessed as accumulation at S phase after 72 hrs by propidium iodide staining based flow cytometry; assay type: functional
Procedure, shortened: (§2)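 For cell cycle, K562 cells were treated 72 h at 0, 0.55, 1.10 or 2.20 μM, with a solvent control. Cells were stained with PI and G1, S and G2/M fractions determined by flow cytometry.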

[8] = test system: HCT-116; experiment: Antiproliferative activity against human HCT116 cells assessed as reduction in cell growth after 72 hrs by MTT assay; assay type: functional, cell-based; details: HCT-116, 72 h
Procedure, shortened: (§3)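 Human HepG2, MCF-7, HCT-116 and K562 tumour cells plus normal L-02 hepatocytes and PBMCs were exposed to compounds for 72 h and growth was read by MTT. 5-Fu served as positive control. IC50 is the concentration inhibiting 50% of cell growth, given as mean ± standard deviation of three independent experiments.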

[9] = test system: K562; experiment: Induction of apoptosis in human K562 cells assessed as necrotic cells at 1.10 uM after 48 hrs by annexin V-FITC/propidium iodide staining based flow cytometry (reference value: 0.78%); assay type: functional
[10] = test system: K562; experiment: Induction of cell cycle arrest in human K562 cells assessed as accumulation at G1 phase at 0.55 uM after 72 hrs by propidium iodide staining based flow cytometry (reference value: 56.13%); assay type: functional; procedure, shortened: as §2
[11] = test system: HepG2; experiment: Antiproliferative activity against human HepG2 cells assessed as reduction in cell growth after 72 hrs by MTT assay; assay type: functional, cell-based; details: HepG2, 72 h; procedure, shortened: as §3
[12] = test system: K562; experiment: Induction of apoptosis in human K562 cells assessed as late apoptotic cells at 1.10 uM after 48 hrs by annexin V-FITC/propidium iodide staining based flow cytometry (reference value: 0.73%); assay type: functional
[13] = test system: K562; experiment: Induction of morphological changes in human K562 cells assessed as nuclear rupture at 0.55 to 2.20 uM after 48 hrs by Hoechst 33258 staining based fluorescence microscopic analysis; assay type: functional, cell-based
Procedure, shortened: (§4)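 After 48 h exposure at 0, 0.55, 1.10 or 2.20 μM, K562 cells were stained with Hoechst 33258. Nuclear morphology, including chromatin aggregation and nuclear rupture, was examined by fluorescence microscopy.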

[14] = test system: K562; experiment: Induction of cell cycle arrest in human K562 cells assessed as accumulation at S phase at 1.10 uM after 72 hrs by propidium iodide staining based flow cytometry (reference value: 35.68%); assay type: functional; procedure, shortened: as §2
[15] = test system: K562; experiment: Induction of cell cycle arrest in human K562 cells assessed as accumulation at G2/M phase at 1.10 uM after 72 hrs by propidium iodide staining based flow cytometry (reference value: 8.19%); assay type: functional; procedure, shortened: as §2
[16] = Drug metabolism assessed as nitric oxide release after 210 mins; assay type: physicochemical; details: 3.5 h
Procedure, shortened: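 NO released from the NO-donating derivatives was measured over time up to 210 min by Griess assay.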

[17] = test system: K562; experiment: Induction of apoptosis in human K562 cells assessed as viable cells at 2.20 uM after 48 hrs by annexin V-FITC/propidium iodide staining based flow cytometry (reference value: 96.26%); assay type: functional; details: K562, 48 h, read-out: Activity
[18] = test system: K562; experiment: Induction of apoptosis in human K562 cells assessed as reduction in survivin level after 24 hrs by chemiluminescence based protein array analysis; assay type: functional, cell-based; procedure, shortened: as §1
[19] = test system: K562; experiment: Induction of mitochondrial membrane potential loss in human K562 cells after 48 hrs by JC1 staining-based flow cytometry analysis; assay type: functional, cell-based
[20] = test system: K562; experiment: Induction of cell cycle arrest in human K562 cells assessed as accumulation at S phase at 2.20 uM after 72 hrs by propidium iodide staining based flow cytometry (reference value: 35.68%); assay type: functional; procedure, shortened: as §2
[21] = test system: K562; experiment: Induction of mitochondrial membrane potential loss in human K562 cells assessed as cell population with intact mitochondrial membrane potential at 2.20 uM after 48 hrs by JC1 staining-based flow cytometry analysis (reference value: 92.94%); assay type: functional
[22] = test system: K562; experiment: Induction of morphological changes in human K562 cells assessed as chromatin aggregation at 0.55 to 2.20 uM after 48 hrs by Hoechst 33258 staining based fluorescence microscopic analysis; assay type: functional, cell-based; procedure, shortened: as §4
[23] = test system: K562; experiment: Induction of apoptosis in human K562 cells assessed as increase in Bad protein expression after 24 hrs by chemiluminescence based protein array analysis; assay type: functional, cell-based; procedure, shortened: as §1
[24] = test system: K562; experiment: Induction of cell cycle arrest in human K562 cells assessed as accumulation at G2/M phase at 2.20 uM after 72 hrs by propidium iodide staining based flow cytometry (reference value: 8.19%); assay type: functional; procedure, shortened: as §2
[25] = test system: K562; experiment: Induction of cell cycle arrest in human K562 cells assessed as accumulation at G2/M phase at 0.55 uM after 72 hrs by propidium iodide staining based flow cytometry (reference value: 8.19%); assay type: functional; procedure, shortened: as §2
[26] = test system: L02; experiment: Antiproliferative activity against human L02 cells assessed as reduction in cell growth after 72 hrs by MTT assay; assay type: functional, cell-based; details: L02, 72 h; procedure, shortened: as §3
[27] = test system: MCF7; experiment: Antiproliferative activity against human MCF7 cells assessed as reduction in cell growth after 72 hrs by MTT assay; assay type: functional, cell-based; details: MCF7, 72 h; procedure, shortened: as §3
[28] = test system: K562; experiment: Induction of mitochondrial membrane potential loss in human K562 cells assessed as cell population with mitochondrial membrane potential collapse at 2.20 uM after 48 hrs by JC1 staining-based flow cytometry analysis (reference value: 7.04%); assay type: functional
[29] = test system: K562; experiment: Induction of apoptosis in human K562 cells assessed as viable cells at 0.55 uM after 48 hrs by annexin V-FITC/propidium iodide staining based flow cytometry (reference value: 96.26%); assay type: functional; details: K562, 48 h, read-out: Activity
[30] = test system: K562; experiment: Induction of apoptosis in human K562 cells assessed as reduction in bcl-xl protein expression after 24 hrs by chemiluminescence based protein array analysis; assay type: functional, cell-based; procedure, shortened: as §1
[31] = test system: PBMC; experiment: Cytotoxicity against human PBMC assessed as reduction in cell growth after 72 hrs by MTT assay; assay type: cell-based; procedure, shortened: as §3
[32] = test system: K562; experiment: Induction of mitochondrial membrane potential loss in human K562 cells assessed as cell population with intact mitochondrial membrane potential at 0.55 uM after 48 hrs by JC1 staining-based flow cytometry analysis (reference value: 92.94%); assay type: functional
[33] = test system: K562; experiment: Induction of cell cycle arrest in human K562 cells assessed as accumulation at G1 phase at 2.20 uM after 72 hrs by propidium iodide staining based flow cytometry (reference value: 56.13%); assay type: functional; procedure, shortened: as §2

Q: Which results are given for `CN1Cc2c(ccc3c2OCO3)[C@H]2[C@@H](OC(=O)CCCC(=O)OCC#CCOc3no[n+]([O-])c3S(=O)(=O)c3ccccc3)Cc3cc4c(cc3[C@H]21)OCO4`?
A: viability at 1.1 µM [1]: 80.5%; Activity [2]: 3.47%; Activity [3]: Dose-dependent effect; Activity [4]: Active; Activity [5]: 28.97%; Activity [6]: 71.34%; Activity [7]: Dose-dependent effect; IC50 [8]: 4.36 µM; Activity [9]: 0.66%; Activity [10]: 47.82%; IC50 [11]: 3.91 µM; Activity [12]: 2.39%; Activity [13]: Active; Activity [14]: 52.04%; Activity [15]: 6.69%; Drug metabolism [16]: 30 µM; viability at 2.2 µM [17]: 45%; Activity [18]: Active; Activity [19]: Dose-dependent effect; Activity [20]: 59.72%; Activity [21]: 48.85%; Activity [22]: Active; Activity [23]: Active; Activity [24]: 7.87%; Activity [25]: 10.28%; IC50 [26]: 6.04 µM; IC50 [27]: 6.9 µM; Activity [28]: 51.15%; viability at 0.55 µM [29]: 88.3%; Activity [30]: Active; IC50 [31]: > 40 µM; Activity [32]: 80.71%; Activity [33]: 32.41%
